Published values gathered from unrelated publications.
Lines come from different studies, so protocols differ.

O=C(C=Cc1ccccc1)Nc1cc(-c2ccnc(N3CCC(O)CC3)c2)ccn1  half-life (female Sprague-Dawley rat, plasma; intravenous, 5 mg/kg): 0.47 h
COc1cc(C2NC(=O)NC(C)=C2C(=O)OC(C)C)cc(OC)c1OC (stereo not shown)  viability (MCF-10A; cell growth or viability, MTT; 50 µM, 96 h): 92%
O=C(c1ccc(OCCN2CCCCC2)cc1)c1c(-c2ccc(O)cc2)sc2cc(O)ccc12  inhibition (Broad substrate specificity ATP-binding cassette transporter ABCG2 (ABCG2, Homo sapiens, UniProt Q9UNQ0); transporter uptake, inhibitor; Sf9; 10 µM, pH 7, cell membranes): ~50%
O=C1CC[C@H](N2Cc3cc(N4CCN(CC5CCN(c6ccc([C@@H]7c8ccc(O)cc8CC[C@@H]7c7ccccc7)cc6)CC5)CC4)ccc3C2=O)C(=O)N1  half-life (female Sprague-Dawley rat, plasma; oral, 20 mg/kg, fasted): 5.24 h
N#C[C@@]12C[C@@H]1[C@@H](n1cnc3c(N[C@@H](C4CCC4)C4CC4)nc(I)nc31)[C@H](O)[C@@H]2O  half-life (male Wistar rat, plasma; oral, 1 mg/kg): 2.2 h
CC1=C(C(=O)OC(C)C)C(c2cccc(O)c2)NC(=S)N1 (stereo not shown)  viability (MCF-10A; cell growth or viability, MTT; 50 µM, 96 h): 93%
CC1(CN)CCN(c2cnc3c(Sc4ccncc4Cl)n[nH]c3n2)CC1  half-life (male Sprague-Dawley rat, plasma; oral, 10 mg/kg): 2.47 h
C/C(=N\c1ccc(O)cc1)c1cc2ccccc2n1C  concentration (male Sprague-Dawley rat, plasma; intravenous, 5 mg/kg, 5 min, single dose): 173 ng/mL
COc1cc(C2NC(=O)NC(C)=C2C(=O)OC(C)C)ccc1OCc1ccccc1 (stereo not shown)  viability (MCF-10A; cell growth or viability, MTT; 50 µM, 96 h): 91%
CC(=Nc1ccc(N=Cc2cnccn2)cc1)N(C)C  half-life (male Sprague-Dawley rat, plasma; intravenous, 20 mg/kg): 1.53 h
CC1=C(C(=O)OC(C)C)C(c2cccc(O)c2)NC(=O)N1 (stereo not shown)  viability (MCF-10A; cell growth or viability, MTT; 50 µM, 96 h): 87%
Nc1ccc(/C=C/C(=O)NCc2cc3cc(-c4ccc(C(=O)N5CCC(F)(F)CC5)cc4)cc(-c4ccc(F)cc4)c3o2)cn1  half-life (rat, plasma; intravenous, 1 mg/kg): 5.61 h
COc1cccc2c1C(=O)c1c(O)c3c(c(O)c1C2=O)C[C@@](O)(C(=O)CO)C[C@@H]3O[C@H]1C[C@H](N)[C@H](O)[C@H](C)O1  viability (K562; cell growth or viability, MTT; 100 µg/mL): 23.9%
